# Test results taken from ChEMBL document CHEMBL1123289, “Structure-activity relationships of dopaminergic 5-hydroxy-2-aminotetralin derivatives with functionalized N-alkyl substituents” (J Med Chem, 1986).
# Legend:
# [1] = Dopamine receptor binding affinity by displacing the radioligand [3H]-dopamine from dopamine receptor.; set-up: species or system Bos taurus
# Procedure, shortened: (§1)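 Radioligand displacement was run on membrane fractions from calf caudate nucleus, with [3H]DA or [3H]spiroperidol as the labelled ligand.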
# [2] = Dopamine receptor binding affinity by displacing the radioligand [3H]spiroperidol from dopamine receptor.; set-up: species or system Bos taurus; procedure, shortened: as §1
# [3] = biological target: T1, Dopamine receptor (Rattus norvegicus) (UniProt P25115+P19020+P30729+P18901+P61169); experiment: Evaluation for contralateral turning in 6-hydroxy-dopamine-lesioned rats administered intraperitoneally at the dose 1 mg/kg duration; assay type: functional, organism-based; set-up: dose 1 mg/kg
# Procedure, shortened: (§2)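 Rats carrying a unilateral lesion of the nigrostriatal pathway were scored for induced turning toward the side contralateral to the lesion, using an Ungerstedt-type rotation procedure.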
# [4] = biological target: T1, Dopamine receptor (Rattus norvegicus); experiment: Evaluation for contralateral turning in 6-hydroxy-dopamine-lesioned rats administered intraperitoneally at the dose 1 mg/kg Maximum intensity (turnings/min); assay type: functional, organism-based; set-up: dose 1 mg/kg; procedure, shortened: as §2
# [5] = biological target: T1, Dopamine receptor (Rattus norvegicus); experiment: Evaluation for contralateral turning in 6-hydroxy-dopamine-lesioned rats administered intraperitoneally at the dose 1 mg/kg total turnings; assay type: functional, organism-based; set-up: dose 1 mg/kg; procedure, shortened: as §2
# [6] = system: Rattus norvegicus; experiment: Compound was evaluated for the contralateral turning in 6-hydroxy-dopamine-lesioned rats administered intraperitoneally at the dose 1 mg/kg; assay type: functional; details: route intraperitoneal; procedure, shortened: as §2
SMILES,IC50 [1],IC50 [2],Duration [3],Max intensity [4],Total turnings [5],Duration [6],Max intensity [6],Total turnings [6]
CCCN1C[C@H](CSC)C[C@@H]2c3cccc4[nH]cc(c34)C[C@H]21 [PERGOLIDE],18 nM,145 nM,> 7 h,9.7 turns min-1,1800,,,
CN(CCCC#N)C1CCc2c(O)cccc2C1 (stereo not drawn),500 nM,3500 nM,,,< 150,,,
CCCN(CCCNC(C)=O)C1CCc2c(O)cccc2C1 (stereo not drawn),190 nM,1800 nM,,,,4 h,1.6 turns min-1,159
CCCN(CCCc1ccccc1)C1CCc2c(O)cccc2C1 (stereo not drawn),48 nM,140 nM,5 h,6.6 turns min-1,656,,,
CN1C[C@@H](CC#N)C[C@@H]2c3cccc4[nH]cc(c34)C[C@H]21 [DELERGOTRILE],265 nM,520 nM,> 7 h,14.4 turns min-1,2610,,,
CCCN(CCCNC(=O)OCC)C1CCc2c(O)cccc2C1 (stereo not drawn),77 nM,525 nM,,,,5 h,10.4 turns min-1,1216
CCCN(CCNS(=O)(=O)N(CC)CC)C1CCc2c(O)cccc2C1 (stereo not drawn),41 nM,220 nM,,,,3 h,7.8 turns min-1,1015
C=CCCCN(CCC)C1CCc2c(O)cccc2C1 (stereo not drawn),48 nM,400 nM,7 h,7.7 turns min-1,1740,,,
CCCN(CCCNS(=O)(=O)N(C)C)C1CCc2c(O)cccc2C1 (stereo not drawn),100 nM,370 nM,,,,4 h,7.6 turns min-1,857
CCCN(CCCS(C)(=O)=O)C1CCc2c(O)cccc2C1 (stereo not drawn),110 nM,1860 nM,,,,1 h,5.7 turns min-1,531
CCCN(CCc1ccccc1)C1CCc2c(O)cccc2C1 (stereo not drawn),40 nM,180 nM,6 h,8.7 turns min-1,1520,,,
CCN(CC)S(=O)(=O)N[C@H]1C[C@@H]2c3cccc4[nH]cc(c34)C[C@H]2N(C)C1 [ETISULERGINE],120 nM,25 nM,,,,>7 h,11.8 turns min-1,3688
CCCN(CCCC(=O)OC)C1CCc2c(O)cccc2C1 (stereo not drawn),140 nM,910 nM,,,,,,<150
CCCN(CCCC(=O)NC)C1CCc2c(O)cccc2C1 (stereo not drawn),38 nM,825 nM,,,,6 h,6.4 turns min-1,413
CCCN(CCC)C1CCc2c(O)cccc2C1 (stereo not drawn) [5-OH-DPAT],49 nM,1350 nM,6 h,22.7 turns min-1,2540,,,
CCCN(CCCN=[N+]=[N-])C1CCc2c(O)cccc2C1 (stereo not drawn),58 nM,530 nM,7 h,6.7 turns min-1,1860,,,
CCCN(CCCNC(=O)N(CC)CC)C1CCc2c(O)cccc2C1 (stereo not drawn),220 nM,1300 nM,,,,,,

# Second part, led by results:
IC50 [1],IC50 [2],Duration [3],Max intensity [4],Total turnings [5],SMILES,Duration [6],Max intensity [6],Total turnings [6]
130 nM,7500 nM,,,< 150,CCCN(CCC#N)C1CCc2c(O)cccc2C1 (stereo not drawn),,,
43 nM,220 nM,,,,CCCN(CCCSC)C1CCc2c(O)cccc2C1 (stereo in doubt; 12) [listing 1 of 2 here],,,
91 nM,1500 nM,4 h,10.8 turns min-1,1460,CCCN(CCCCC#N)C1CCc2c(O)cccc2C1 (stereo not drawn),,,
2000 nM,4580 nM,,,,CCCN(CCCN)C1CCc2c(O)cccc2C1 (stereo not drawn),,,
,,6 h,12 turns min-1,3260,CCCN(CCCC#N)C1CCc2c(O)cccc2C1 (stereo in doubt; (-)-3) [listing 1 of 2 here],,,
185 nM,1450 nM,3 h,10.2 turns min-1,721,CCCN(CCCO)C1CCc2c(O)cccc2C1 (stereo not drawn),,,
68 nM,920 nM,,,< 150,CCN(CCCC#N)C1CCc2c(O)cccc2C1 (stereo not drawn),,,
37 nM,370 nM,,,,CCCN(CCCC#N)C1CCc2c(O)cccc2C1 (stereo in doubt; (-)-3) [listing 2 of 2 here],,,
46 nM,1020 nM,7 h,12.5 turns min-1,2660,CCCN(CCCCl)C1CCc2c(O)cccc2C1 (stereo not drawn),,,
38 nM,230 nM,,,,"CCCN(CCCSC)C1CCc2c(O)cccc2C1 (single isomer, unassigned; (-)) [listing 1 of 2 here]",,,
490 nM,3500 nM,,,,"CCCN(CCCC#N)C1CCc2c(O)cccc2C1 (single isomer, unassigned; (+))",,,
,,3 h,10.3 turns min-1,1170,CCCN(CCCC#N)C1CCc2c(O)cccc2C1 (stereo in doubt; 3) [listing 1 of 2 here],,,
,,7 h,15.2 turns min-1,3590,"CCCN(CCCSC)C1CCc2c(O)cccc2C1 (single isomer, unassigned; (-)) [listing 2 of 2 here]",,,
150 nM,2200 nM,2 h,7.4 turns min-1,347,CCCN(CCCOC)C1CCc2c(O)cccc2C1 (stereo not drawn),,,
,,7 h,9.8 turns min-1,1980,CCCN(CCCSC)C1CCc2c(O)cccc2C1 (stereo in doubt; 12) [listing 2 of 2 here],,,
35 nM,790 nM,,,,CCCN(CCCC#N)C1CCc2c(O)cccc2C1 (stereo in doubt; 3) [listing 2 of 2 here],,,
